The EC50 is the concentration needed to bring the measured effect to its halfway point.

Structures are written as SMILES. Where a SMILES comes first, the peptide text is derived from it.

In ChEMBL document CHEMBL3102805, “Truncated Orexin Peptides: Structure-Activity Relationship Studies” (ACS Med Chem Lett, 2013) one finds Ratio EC50 and EC50 data, which are given here for seven molecules.

The species named for one assay is Homo sapiens. Briefly: Selectivity ratio of EC50 for human OX2 receptor to EC50 for human OX1 receptor.
Another assay has as its target T1, Orexin receptor type 2 (Homo sapiens, UniProt O43614).
T1 sequence (O43614 whole entry): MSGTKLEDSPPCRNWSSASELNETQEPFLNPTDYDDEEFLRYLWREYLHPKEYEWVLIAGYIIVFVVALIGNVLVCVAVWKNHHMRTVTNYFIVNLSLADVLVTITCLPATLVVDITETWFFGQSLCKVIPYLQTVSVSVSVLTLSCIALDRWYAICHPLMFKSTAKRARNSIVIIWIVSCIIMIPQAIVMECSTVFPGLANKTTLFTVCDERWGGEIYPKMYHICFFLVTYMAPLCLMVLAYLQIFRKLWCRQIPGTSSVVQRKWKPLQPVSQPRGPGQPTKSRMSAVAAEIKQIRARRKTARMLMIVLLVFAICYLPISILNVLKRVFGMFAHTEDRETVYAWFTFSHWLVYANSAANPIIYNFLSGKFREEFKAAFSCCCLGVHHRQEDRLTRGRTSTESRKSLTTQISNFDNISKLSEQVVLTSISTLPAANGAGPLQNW
Briefly: Agonist activity at human OX2 receptor overexpressed in CHO-RD-HGA16 cells assessed as calcium mobilization after 15 mins by fluorescence assay. Format: functional, cell-based. Background: Calcium flux is commonly read through the fluorescence of an indicator in the cells.

In assay [1] the target is T2, Orexin/Hypocretin receptor type 1 (Homo sapiens, UniProt O43613).
T2 sequence (O43613 whole entry): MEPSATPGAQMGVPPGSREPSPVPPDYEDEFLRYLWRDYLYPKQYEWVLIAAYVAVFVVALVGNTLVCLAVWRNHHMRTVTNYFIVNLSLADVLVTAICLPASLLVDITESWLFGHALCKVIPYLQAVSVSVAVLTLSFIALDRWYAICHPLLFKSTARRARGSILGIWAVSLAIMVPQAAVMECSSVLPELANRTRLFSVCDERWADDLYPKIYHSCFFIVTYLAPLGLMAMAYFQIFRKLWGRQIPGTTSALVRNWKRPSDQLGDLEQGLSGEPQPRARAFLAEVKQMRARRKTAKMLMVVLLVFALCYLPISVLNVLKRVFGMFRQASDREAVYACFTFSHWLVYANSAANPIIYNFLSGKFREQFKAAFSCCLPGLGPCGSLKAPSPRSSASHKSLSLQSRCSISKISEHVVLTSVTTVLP
Briefly: Agonist activity at human OX1 receptor overexpressed in CHO-RD-HGA16 cells assessed as calcium mobilization after 15 mins by fluorescence assay. Format: functional, cell-based. An outline of the steps:
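EC50 from 8-point half-log concentration-response curves. Values are means of at least three independent experiments in duplicate, with SEM, or means of two independent duplicate experiments.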

Turning to `CC[C@H](C)[C@H](NC(=O)CNC(=O)[C@H](C)NC(=O)[C@H](C)NC(=O)[C@@H](Cc1cnc[nH]1)NC(=O)[C@H](CC(N)=O)NC(=O)CNC(=O)[C@H](C)NC(=O)CNC(=O)[C@H](Cc1cnc[nH]1)NC(=O)[C@H](CC(C)C)NC(=O)[C@H](CC(C)C)NC(=O)[C@H](CCC(=O)O)NC(=O)[C@@H](N)Cc1ccc(O)cc1)C(=O)N[C@@H](CC(C)C)C(=O)N[C@H](C(=O)N[C@@H](CC(C)C)C(N)=O)[C@@H](C)O`, the Ratio EC50 in the assay listed under Homo sapiens is 0.3. The EC50 at Orexin receptor type 2 came to 1760 nM; in assay [1], 5700 nM.
Consider `CC[C@H](C)[C@H](NC(=O)CNC(=O)[C@H](C)NC(=O)[C@@H](C)NC(=O)[C@H](Cc1cnc[nH]1)NC(=O)[C@H](CC(N)=O)NC(=O)CNC(=O)[C@H](C)NC(=O)CNC(=O)[C@H](Cc1cnc[nH]1)NC(=O)[C@H](CC(C)C)NC(=O)[C@H](CC(C)C)NC(=O)[C@H](CCC(=O)O)NC(=O)[C@@H](N)Cc1ccc(O)cc1)C(=O)N[C@@H](CC(C)C)C(=O)N[C@H](C(=O)N[C@@H](CC(C)C)C(N)=O)[C@@H](C)O`, for which the Ratio EC50 in the assay filed under Homo sapiens worked out at 0.7. Besides, the EC50 came to 1250 nM on Orexin receptor type 2 and 1900 nM in assay [1].
As for `CC[C@H](C)[C@H](NC(=O)CNC(=O)[C@H](C)NC(=O)[C@H](C)NC(=O)[C@H](Cc1cnc[nH]1)NC(=O)[C@H](CC(N)=O)NC(=O)CNC(=O)[C@@H](C)NC(=O)CNC(=O)[C@H](Cc1cnc[nH]1)NC(=O)[C@H](CC(C)C)NC(=O)[C@H](CC(C)C)NC(=O)[C@H](CCC(=O)O)NC(=O)[C@@H](N)Cc1ccc(O)cc1)C(=O)N[C@@H](CC(C)C)C(=O)N[C@H](C(=O)N[C@@H](CC(C)C)C(N)=O)[C@@H](C)O`, the Ratio EC50 in the assay filed under Homo sapiens was determined as 0.6. The values for the EC50 (on Orexin receptor type 2; in assay [1]) were 1920 nM and 3070 nM, respectively.
As to `CC[C@H](C)[C@H](NC(=O)CNC(=O)[C@H](C)NC(=O)[C@H](C)NC(=O)[C@H](Cc1cnc[nH]1)NC(=O)[C@H](CC(N)=O)NC(=O)CNC(=O)[C@H](C)NC(=O)CNC(=O)[C@H](Cc1cnc[nH]1)NC(=O)[C@H](CC(C)C)NC(=O)[C@H](CC(C)C)NC(=O)[C@H](CCC(=O)O)NC(=O)[C@@H](N)Cc1ccc(O)cc1)C(=O)N[C@@H](CC(C)C)C(=O)N[C@H](C(=O)N[C@@H](CC(C)C)C(N)=O)[C@@H](C)O`, the EC50 amounted to 187 nM at Orexin receptor type 2 and 8.29 nM in assay [1].
Turning to `CC[C@H](C)[C@H](NC(=O)CNC(=O)[C@H](C)NC(=O)[C@H](C)NC(=O)[C@H](Cc1c[nH]cn1)NC(=O)[C@H](CC(N)=O)NC(=O)CNC(=O)[C@H](C)NC(=O)CNC(=O)[C@H](Cc1c[nH]cn1)NC(=O)[C@H](CC(C)C)NC(=O)[C@H](CC(C)C)NC(=O)[C@H](CCC(=O)O)NC(=O)[C@@H](N)Cc1ccc(O)cc1)C(=O)N[C@@H](CC(C)C)C(=O)N[C@H](C(=O)N[C@@H](CC(C)C)C(N)=O)[C@@H](C)O`, in the assay listed under Homo sapiens, the Ratio EC50 turned out to be 23.
In the case of `CC[C@H](C)[C@H](NC(=O)CNC(=O)[C@H](C)NC(=O)[C@H](C)NC(=O)[C@H](Cc1cnc[nH]1)NC(=O)[C@H](CC(N)=O)NC(=O)CNC(=O)[C@H](C)NC(=O)CNC(=O)[C@H](Cc1cnc[nH]1)NC(=O)[C@H](CC(C)C)NC(=O)[C@H](CC(C)C)NC(=O)[C@H](CCC(=O)O)NC(=O)[C@H](Cc1ccc(O)cc1)NC(=O)[C@H](CC(C)C)NC(=O)[C@@H](N)CCCNC(=N)N)C(=O)N[C@@H](CC(C)C)C(=O)N[C@H](C(=O)N[C@@H](CC(C)C)C(N)=O)[C@@H](C)O` (H-RLYELLHGAGNHAAGILTL-NH2), the EC50 on Orexin receptor type 2 came out at 976 nM; in assay [1], 64 nM.
In the case of `CC[C@H](C)[C@H](NC(=O)CNC(=O)[C@H](C)NC(=O)[C@H](C)NC(=O)[C@H](Cc1c[nH]cn1)NC(=O)[C@H](CC(N)=O)NC(=O)CNC(=O)[C@H](C)NC(=O)CNC(=O)[C@H](Cc1c[nH]cn1)NC(=O)[C@H](CC(C)C)NC(=O)[C@H](CC(C)C)NC(=O)[C@H](CCC(=O)O)NC(=O)[C@H](Cc1ccc(O)cc1)NC(=O)[C@H](CC(C)C)NC(=O)[C@@H](N)CCCN=C(N)N)C(=O)N[C@@H](CC(C)C)C(=O)N[C@H](C(=O)N[C@@H](CC(C)C)C(N)=O)[C@@H](C)O` (H-RLYELLHGAGNHAAGILTL-NH2), the Ratio EC50 in the assay listed under Homo sapiens was 15.
